Assay results as given in ChEMBL document CHEMBL1126267, “A novel synthesis and potent antiinflammatory activity of 4-hydroxy-2(1H)-oxo-1-phenyl-1,8-naphthyridine-3-carboxamides” (1992).

Columns and labels:
Type in all cases: functional
[1] = tested on: Rattus norvegicus; assay: Compound was tested for the inhibition of rat reversed passive Arthus pleurisy after peroral administration of 100 mg/kg dose at 4.63*10e6 no of cells with 5.72*10e6 cells of control; conditions: route oral
Outline: (§1)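 Male Wistar rats (about 250 g) under ether received 0.2 mL rabbit anti-egg-albumin antiserum intrapleurally. Thirty min later they got 15 mg EA/100 g body weight in 0.1 mL saline iv. Compounds were given orally beforehand. Rats were killed 4.5 h after induction and the thoracic cavity rinsed with 5 mL saline. Exudate volume and infiltrated cell count were read as mean ± SE. % inhibition is versus control.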

[2] = tested on: Rattus norvegicus; assay: Compound was tested for the inhibition of rat reversed passive Arthus pleurisy after peroral administration of 100 mg/kg dose at 0.63 mL of exudate volume with 0.84 mL of control (injected intrapleurally); conditions: route oral
Outline: (§2)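 Male Wistar rats (about 250 g) were given compound orally before the antiserum. Under ether anesthesia, 0.2 mL rabbit anti-egg albumin antiserum was injected intrapleurally. After 30 min, egg albumin (15 mg/100 g body weight in 0.1 mL saline) was given iv. Rats were killed 4.5 h later and the thoracic cavity was rinsed with 5 mL saline. Exudate volume and infiltrated cell number were measured, with inhibition % versus controls as mean ± SEM.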

[3] = tested on: Rattus norvegicus; assay: Inhibition of carrageenan-induced rat's paw edema (CPE) after peroral administration of 100 mg/kg dose.; conditions: route oral
Outline: (§3)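 Male Wistar rats (about 150 g) were dosed orally with compound suspended in 5% arabic gum, 1 h before a subplantar hind-paw injection of 0.1 mL saline. The irritant was 1% zymosan for 33 or 1% λ-carrageenin for 34. Paw volume was measured by plethysmograph before dosing and at 4 h (zymosan) or 3 h (carrageenin). Swelling is relative to initial volume, as mean ± SEM. % inhibition is versus the control group's mean swelling.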

[4] = tested on: Rattus norvegicus; assay: Antiinflammatory activity on Zymosan-induced rat's paw edema(ZPE) after peroral administration of 100 mg/kg dose with control swelling of 62.8%; conditions: route oral
Outline: (§4)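 Male Wistar rats weighing about 150 g were dosed orally with compound suspended in 5% arabic gum. 1 h later, 1% zymosan in 0.1 mL saline was injected subplantarly into the hind paw. Paw volume was measured by plethysmograph before dosing and 4 h after zymosan, with edema as the volume difference. Inhibition % was derived from mean swelling versus the control group.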

[5] = tested on: Rattus norvegicus; assay: Antiinflammatory activity on Carrageenan rat's paw edema(CPE) after peroral administration of 100 mg/kg dose with control swelling of 68.1%; conditions: route oral
[6] = tested on: Rattus norvegicus; assay: Inhibition of Zymosan-induced rat's paw edema(ZPE) after peroral administration of 100 mg/kg dose.; conditions: route oral; outline: as §3
[7] = tested on: Rattus norvegicus; assay: Antiinflammatory activity on Zymosan-induced rat's paw edema(ZPE) after peroral administration of 100 mg/kg dose with control swelling of 72.9%; conditions: route oral; outline: as §4
[8] = tested on: Rattus norvegicus; assay: Antiinflammatory activity on Carrageenan rat's paw edema(CPE) after peroral administration of 100 mg/kg dose with control swelling of 73.7%; conditions: route oral
[9] = tested on: Rattus norvegicus; assay: Compound was tested for the inhibition of rat reversed passive Arthus pleurisy after peroral administration of 100 mg/kg dose at 0.08+/-0.01 mL of exudate volume (injected intrapleurally); conditions: route oral; outline: as §2
[10] = tested on: Rattus norvegicus; assay: Antiinflammatory activity on Carrageenan rat's paw edema(CPE) after peroral administration of 3 mg/kg dose with control swelling of 75.8%; conditions: route oral
[11] = tested on: Rattus norvegicus; assay: Compound was tested for the inhibition of rat reversed passive Arthus pleurisy after peroral administration of 100 mg/kg dose at 2.13*10e6 no of cells with 3.86*10e6 cells of control; conditions: route oral; outline: as §2
[12] = tested on: Rattus norvegicus; assay: Compound was tested for the inhibition of arachidonic acid-induced rat's paw edema(APE) after peroral administration of 30 mg/kg dose with control swelling of 51.6%; conditions: route oral
[13] = tested on: Rattus norvegicus; assay: Compound was tested for the inhibition of rat reversed passive Arthus pleurisy after peroral administration of 10 mg/kg dose at 4.6+/-0.25*10e6 no of cells; conditions: route oral; outline: as §2
[14] = tested on: Rattus norvegicus; assay: Compound was tested for the inhibition of arachidonic acid-induced rat's paw edema(APE) after peroral administration of 10 mg/kg dose with control swelling of 51.6%; conditions: route oral
Outline: (§5)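 Test: arachidonic acid paw edema in male Wistar rats of about 150 g. Oral dosing in 5% arabic gum came 1 h before subplantar injection of 1% arachidonic acid sodium salt in 0.1 mL saline into the hind paw. Plethysmograph paw volume was read before dosing and 1 h post-irritant, and edema = volume difference. % inhibition was taken from mean swelling against controls.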

[15] = tested on: Rattus norvegicus; assay: Compound was tested for the inhibition of rat reversed passive Arthus pleurisy after peroral administration of 5 mg/kg dose at 0.73+/-0.03 mL of exudate volume (injected intrapleurally); conditions: route oral; outline: as §1
[16] = tested on: Rattus norvegicus; assay: Compound was tested for the inhibition of arachidonic acid-induced rat's paw edema(APE) after peroral administration of 10 mg/kg dose; conditions: route oral; outline: as §5
[17] = tested on: Rattus norvegicus; assay: Antiinflammatory activity on Zymosan-induced rat's paw edema(ZPE) after peroral administration of 10 mg/kg dose with control swelling of 68.1%; conditions: route oral; outline: as §4
[18] = tested on: Rattus norvegicus; assay: Compound was tested for the inhibition of rat reversed passive Arthus pleurisy after peroral administration of 10 mg/kg dose at 0.53+/-0.05 mL of exudate volume (injected intrapleurally); conditions: route oral; outline: as §2
[19] = tested on: Rattus norvegicus; assay: Antiinflammatory activity on Zymosan-induced rat's paw edema(ZPE) after peroral administration of 100 mg/kg dose with control swelling of 71.7%; conditions: route oral; outline: as §4
[20] = tested on: Rattus norvegicus; assay: Compound was tested for the inhibition of rat reversed passive Arthus pleurisy after peroral administration of 5 mg/kg dose at 2.79 +/- 0.19*10e6 no of cells; conditions: route oral; outline: as §1
[21] = tested on: Rattus norvegicus; assay: Antiinflammatory activity on Zymosan-induced rat's paw edema(ZPE) after peroral administration of 30 mg/kg dose with control swelling of 68.1%; conditions: route oral; outline: as §4
[22] = tested on: Rattus norvegicus; assay: Antiinflammatory activity on Zymosan-induced rat's paw edema(ZPE) after peroral administration of 3 mg/kg dose with control swelling of 68.1%; conditions: route oral; outline: as §4
[23] = tested on: Rattus norvegicus; assay: Compound was tested for the inhibition of Carrageenan rat's paw edema(CPE) after peroral administration of 3 mg/kg dose; conditions: route oral
[24] = tested on: Rattus norvegicus; assay: Compound was tested for the inhibition of arachidonic acid-induced rat's paw edema(APE) after peroral administration of 3 mg/kg dose; conditions: route oral; outline: as §5
[25] = tested on: Rattus norvegicus; assay: Compound was tested for the inhibition of rat reversed passive Arthus pleurisy after peroral administration of 100 mg/kg dose at 2.13+/-0.24*10e6 no of cells; conditions: route oral; outline: as §2
[26] = tested on: Rattus norvegicus; assay: Compound was tested for the inhibition of Zymosan-induced rat's paw edema(ZPE) after peroral administration of 10 mg/kg dose; conditions: po; outline: as §4
[27] = tested on: Rattus norvegicus; assay: Compound was tested for the inhibition of Zymosan-induced rat's paw edema(ZPE) after peroral administration of 3 mg/kg dose; conditions: route oral; outline: as §4
[28] = tested on: Rattus norvegicus; assay: Compound was tested for the inhibition of arachidonic acid-induced rat's paw edema(APE) after peroral administration of 30 mg/kg dose; conditions: route oral; outline: as §5
[29] = tested on: Rattus norvegicus; assay: Antiinflammatory activity on Carrageenan rat's paw edema(CPE) after peroral administration of 30 mg/kg dose with control swelling of 75.8%; conditions: route oral
[30] = tested on: Rattus norvegicus; assay: Compound was tested for the inhibition of Zymosan-induced rat's paw edema(ZPE) after peroral administration of 30 mg/kg dose; conditions: route oral; outline: as §4
[31] = tested on: Rattus norvegicus; assay: Antiinflammatory activity on Carrageenan rat's paw edema(CPE) after peroral administration of 100 mg/kg dose with control swelling of 64.2%; conditions: route oral
[32] = tested on: Rattus norvegicus; assay: Compound was tested for the inhibition of rat reversed passive Arthus pleurisy after peroral administration of 25 mg/kg dose at 4.74+/-0.24*10e6 no of cells; conditions: route oral; outline: as §1
[33] = tested on: Rattus norvegicus; assay: Compound was tested for the inhibition of rat reversed passive Arthus pleurisy after peroral administration of 100 mg/kg dose at 0.08 mL of exudate volume with 0.86 mL of control (injected intrapleurally); conditions: route oral; outline: as §2
[34] = tested on: Rattus norvegicus; assay: Compound was tested for the inhibition of arachidonic acid-induced rat's paw edema(APE) after peroral administration of 3 mg/kg dose with control swelling of 51.6%; conditions: route oral; outline: as §5
[35] = tested on: Rattus norvegicus; assay: Antiinflammatory activity on Carrageenan rat's paw edema(CPE) after peroral administration of 10 mg/kg dose with control swelling of 75.8%; conditions: route oral
[36] = tested on: Rattus norvegicus; assay: Compound was tested for the inhibition of rat reversed passive Arthus pleurisy after peroral administration of 25 mg/kg dose at 0.4+/-0.07 mL of exudate volume (injected intrapleurally); conditions: route oral; outline: as §1
[37] = tested on: Rattus norvegicus; assay: Compound was tested for the inhibition of rat reversed passive Arthus pleurisy after peroral administration of 100 mg/kg dose at 0.33 mL of exudate volume with 0.46 mL of control (injected intrapleurally); conditions: route oral; outline: as §2
[38] = tested on: Rattus norvegicus; assay: Antiinflammatory activity on Carrageenan rat's paw edema(CPE) after peroral administration of 100 mg/kg dose with control swelling of 81.0%; conditions: route oral
[39] = tested on: Rattus norvegicus; assay: Compound was tested for the inhibition of rat reversed passive Arthus pleurisy after peroral administration of 100 mg/kg dose at 1.69*10e6 no of cells with 2.17*10e6 cells of control; conditions: route oral; outline: as §2
[40] = tested on: Rattus norvegicus; assay: Antiinflammatory activity on Zymosan-induced rat's paw edema(ZPE) after peroral administration of 100 mg/kg dose with control swelling of 52.2%; conditions: route oral; outline: as §4

COc1cccc(NC(=O)c2c(O)c3cccnc3n(-c3ccccc3)c2=O)c1
inhibition in vivo at 100 mg/kg [1]: 22.1% | inhibition in vivo at 100 mg/kg [2]: 26.9% | inhibition in vivo at 100 mg/kg [3]: 20.7% | Swelling [4]: 59.2% | Swelling [5]: 54% | inhibition in vivo at 100 mg/kg [6]: 5.7%

Nc1ccc(NC(=O)c2c(O)c3cccnc3n(-c3ccccc3)c2=O)cc1
inhibition in vivo at 100 mg/kg [3]: 0% | Swelling [7]: 76.9% | inhibition in vivo at 100 mg/kg [6]: -5.5% | Swelling [8]: 79%

O=C(Nc1ccncc1)c1c(O)c2cccnc2n(-c2ccccc2)c1=O
inhibition in vivo at 100 mg/kg [9]: 100% | Swelling [10]: 72.1% | inhibition in vivo at 100 mg/kg [11]: 58.6% | Swelling [12]: 29.1% | inhibition in vivo at 10 mg/kg [13]: 35.8% | inhibition in vivo at 100 mg/kg [3]: 24.3% | Swelling [14]: 25.5% | inhibition in vivo at 5 mg/kg [15]: -3.2% | inhibition in vivo at 10 mg/kg [16]: 50.6% | Swelling [17]: 54.3% | inhibition in vivo at 10 mg/kg [18]: 32.9% | Swelling [19]: 46.7% | inhibition in vivo at 5 mg/kg [20]: 26% | Swelling [21]: 48.5% | Swelling [22]: 60.6% | inhibition in vivo at 3 mg/kg [23]: 4.9% | inhibition in vivo at 3 mg/kg [24]: 36% | inhibition in vivo at 100 mg/kg [25]: 58.6% | inhibition in vivo at 10 mg/kg [26]: 20.3% | inhibition in vivo at 3 mg/kg [27]: 11.9% | inhibition in vivo at 30 mg/kg [28]: 43.6% | Swelling [29]: 58.8% | inhibition in vivo at 30 mg/kg [30]: 28.8% | Swelling [31]: 48.6% | inhibition in vivo at 25 mg/kg [32]: 33.3% | inhibition in vivo at 100 mg/kg [6]: 34.9% | inhibition in vivo at 100 mg/kg [33]: 100% | Swelling [34]: 33% | Swelling [35]: 71.3% | inhibition in vivo at 25 mg/kg [36]: 51.4%

O=C(NC1CCN(Cc2ccccc2)CC1)c1c(O)c2cccnc2n(-c2ccccc2)c1=O
inhibition in vivo at 100 mg/kg [3]: 1.2% | inhibition in vivo at 100 mg/kg [37]: 32.4% | Swelling [38]: 80.8% | inhibition in vivo at 100 mg/kg [39]: 22.1% | inhibition in vivo at 100 mg/kg [6]: 1.7% | Swelling [40]: 51.3%

O=C(Nc1ccccc1)c1c(O)c2cccnc2n(-c2ccccc2)c1=O
inhibition in vivo at 100 mg/kg [3]: -15% | Swelling [19]: 68.4% | Swelling [31]: 73.8% | inhibition in vivo at 100 mg/kg [6]: 4.6%
